Consider four compounds from ChEMBL document CHEMBL3232963, “Discovery of a potent and selective α3β4 nicotinic acetylcholine receptor antagonist from an α-conotoxin synthetic combinatorial library” (J Med Chem, 2014).

The source made the active and inactive calls. The rule behind the calls is not given here. Bridge positions count the residues as written; N and C are the ends. Peptide text beside a SMILES is read from it.

In general, Ki refers to the equilibrium dissociation constant of an inhibitor or competing ligand from its target. One may read the IC50 as the concentration needed to halve the response being measured. A word on the inhibition: it is the percentage by which the read-out fell short of the control.

Experiment [1] addresses T1, Neuronal acetylcholine receptor; alpha3/beta4 (Rattus norvegicus, UniProt P04757+P12392). In words: Displacement of [3H]epibatadine from rat alpha3beta4 nAChR expressed in HEK293 cells after 2 hrs by betaplate counting analysis. Type of experiment: cell-based. A digest of the protocol:
(§1)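 Membranes from HEK293 cells stably expressing α3β4 or α4β2 nAChR, homogenised in 50 mM Tris pH 7.4 and washed by centrifugation. Incubated 2 h at room temperature with peptide and 0.31 nM [3H]epibatidine; filtered on PEI-soaked glass fibre, counted. Nonspecific binding with 0.1 μM unlabeled epibatidine. Ki by Cheng–Prusoff from IC50.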
On the technique in general: Displacement assays read how much labelled ligand stays bound in the presence of the test substance.

The target of experiment [2] is T1, Neuronal acetylcholine receptor; alpha3/beta4. The experiment in a line: Inhibition of rat alpha3beta4 nAChR expressed in Xenopus laevis oocytes by voltage clamp technique. Type of experiment: cell-based. Put shortly:
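Oocytes expressing α3 chimera/β4 nAChR, voltage-clamped at ~22 °C. Concentrations below 1 μM perfused, with 1 s ACh pulses every 1 min; 1 μM and above given as a 5 min static bath. Lowest concentration tested 10 nM. IC50 from a concentration–response curve with top and bottom fixed at 100 and 0; n = 3–5 oocytes per concentration.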

Experiment [3] concerns the target Neuronal acetylcholine receptor; alpha3/beta4 (Rattus norvegicus) (UniProt P04757+P12392). The experiment in a line: Antagonist activity at rat alpha3beta4 nAChR expressed in HEK293 cells assessed as inhibition of epibatadine-induced effect at 10 uM after 30 mins by fluorescent membrane potential assay relative to mecamylamine. Type of experiment: cell-based. Put shortly: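 Rat α3β4 nAChR stably expressed in HEK293 cells; crude, SPE-desalted individual peptides tested at 10 μM in HBSS with membrane potential blue dye, 30 min at 37 °C. Fluorescence change read after epibatidine (0.1 μM). Percent inhibition set against 10 μM mecamylamine taken as 100%.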

The target in experiment [4] is T1, Neuronal acetylcholine receptor; alpha3/beta4. In words: Antagonist activity at rat alpha3beta4 nAChR expressed in HEK293 cells assessed as inhibition of epibatadine-induced effect after 30 mins by fluorescent membrane potential assay. Format: cell-based. A digest of the protocol:
(§2)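 Stably transfected HEK293 lines (KXα3β4R2, KXα3β2R2, KXα4β2R2; rat subunits) grown in DMEM/10% FBS with G-418, plated 24 h before assay. Cells washed with HBSS, peptide added, then membrane potential blue dye, 30 min at 37 °C. Fluorescence (ex 565/em 530 nm) read up to 60 s after epibatidine to 0.1 μM. IC50 from maximal responses across concentrations; n = 4.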

The target in experiment [5] is Neuronal acetylcholine receptor; alpha3/beta2 (Rattus norvegicus, UniProt P04757+P12390). The experiment in a line: Antagonist activity at rat alpha3beta2 nAChR expressed in HEK293 cells assessed as inhibition of epibatadine-induced effect after 30 mins by fluorescent membrane potential assay. Format: cell-based. Put shortly:
as §2

Experiment [6] deals with Neuronal acetylcholine receptor; alpha4/beta2 (Rattus norvegicus, UniProt P09483+P12390). The experiment in a line: Antagonist activity at rat alpha4beta2 nAChR expressed in HEK293 cells assessed as inhibition of epibatadine-induced effect after 30 mins by fluorescent membrane potential assay. Type of experiment: cell-based. Put shortly: as §2
Sequence of Neuronal acetylcholine receptor; alpha4/beta2 (P09483 whole entry): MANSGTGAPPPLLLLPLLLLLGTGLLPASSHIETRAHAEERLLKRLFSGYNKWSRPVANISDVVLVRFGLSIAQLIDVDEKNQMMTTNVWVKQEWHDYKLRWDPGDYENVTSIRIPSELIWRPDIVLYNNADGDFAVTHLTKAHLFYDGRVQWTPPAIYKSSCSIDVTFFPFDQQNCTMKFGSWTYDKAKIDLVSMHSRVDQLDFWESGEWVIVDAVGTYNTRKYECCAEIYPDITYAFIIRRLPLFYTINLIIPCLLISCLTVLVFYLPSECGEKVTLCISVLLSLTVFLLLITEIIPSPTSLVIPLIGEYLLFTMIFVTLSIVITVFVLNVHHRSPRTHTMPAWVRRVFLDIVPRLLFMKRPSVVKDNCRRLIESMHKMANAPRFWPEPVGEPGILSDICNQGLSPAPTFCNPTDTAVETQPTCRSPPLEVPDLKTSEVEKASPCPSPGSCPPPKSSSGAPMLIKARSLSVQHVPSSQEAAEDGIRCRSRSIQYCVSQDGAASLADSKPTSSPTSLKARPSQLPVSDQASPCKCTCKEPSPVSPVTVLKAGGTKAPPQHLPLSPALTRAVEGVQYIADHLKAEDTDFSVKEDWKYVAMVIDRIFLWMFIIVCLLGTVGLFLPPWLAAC
Sequence of Neuronal acetylcholine receptor; alpha4/beta2 (P12390 whole entry): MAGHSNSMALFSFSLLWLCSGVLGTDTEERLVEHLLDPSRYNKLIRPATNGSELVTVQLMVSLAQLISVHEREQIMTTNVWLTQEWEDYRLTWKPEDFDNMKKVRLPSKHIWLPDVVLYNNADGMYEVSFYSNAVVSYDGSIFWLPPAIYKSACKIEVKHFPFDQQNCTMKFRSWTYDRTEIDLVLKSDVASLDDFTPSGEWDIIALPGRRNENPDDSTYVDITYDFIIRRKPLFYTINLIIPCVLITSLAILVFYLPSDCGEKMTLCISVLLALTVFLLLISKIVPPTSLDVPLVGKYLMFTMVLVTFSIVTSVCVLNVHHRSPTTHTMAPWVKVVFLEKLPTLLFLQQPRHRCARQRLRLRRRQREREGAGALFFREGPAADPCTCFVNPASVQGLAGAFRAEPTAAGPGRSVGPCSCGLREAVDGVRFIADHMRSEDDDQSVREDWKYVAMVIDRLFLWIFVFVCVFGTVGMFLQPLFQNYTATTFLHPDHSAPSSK
The target of experiment [7] is Neuronal acetylcholine receptor; alpha4/beta2 (Rattus norvegicus) (UniProt P09483+P12390). The experiment in a line: Displacement of [3H]epibatadine from rat alpha4beta2 nAChR expressed in HEK293 cells up to 10 uM after 2 hrs by betaplate counting analysis. Format: cell-based. Put shortly: as §1
Experiment [8] concerns HEK293. The experiment in a line: Selectivity ratio of IC50 for rat alpha3beta4 nAChR expressed in HEK293 cells to IC50 for rat alpha3beta2 nAChR expressed in HEK293 cells. Type of experiment: cell-based.
The target of experiment [9] is Neuronal acetylcholine receptor; alpha3/beta4 (Homo sapiens, UniProt P30926+P32297). In words: Antagonist activity at alpha3beta4 nAChR (unknown origin). Format: protein-complex assay. A digest of the protocol: as §2
Sequence of Neuronal acetylcholine receptor; alpha3/beta4 (Homo sapiens, UniProt P30926+P32297) (P30926 whole entry): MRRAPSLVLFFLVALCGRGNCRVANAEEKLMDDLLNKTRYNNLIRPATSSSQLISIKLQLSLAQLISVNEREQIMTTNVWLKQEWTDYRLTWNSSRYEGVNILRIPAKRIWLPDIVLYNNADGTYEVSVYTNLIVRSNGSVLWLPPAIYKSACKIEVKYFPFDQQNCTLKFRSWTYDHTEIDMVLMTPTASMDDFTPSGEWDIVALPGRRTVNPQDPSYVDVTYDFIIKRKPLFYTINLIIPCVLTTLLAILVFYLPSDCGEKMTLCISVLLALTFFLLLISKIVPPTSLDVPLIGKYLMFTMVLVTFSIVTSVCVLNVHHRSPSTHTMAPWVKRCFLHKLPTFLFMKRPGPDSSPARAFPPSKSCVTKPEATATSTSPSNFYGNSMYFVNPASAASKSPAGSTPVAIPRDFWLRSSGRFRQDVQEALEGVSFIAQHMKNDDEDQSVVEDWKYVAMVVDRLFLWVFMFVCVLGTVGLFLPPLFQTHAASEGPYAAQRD
Sequence of Neuronal acetylcholine receptor; alpha3/beta4 (Homo sapiens, UniProt P30926+P32297) (P32297 whole entry): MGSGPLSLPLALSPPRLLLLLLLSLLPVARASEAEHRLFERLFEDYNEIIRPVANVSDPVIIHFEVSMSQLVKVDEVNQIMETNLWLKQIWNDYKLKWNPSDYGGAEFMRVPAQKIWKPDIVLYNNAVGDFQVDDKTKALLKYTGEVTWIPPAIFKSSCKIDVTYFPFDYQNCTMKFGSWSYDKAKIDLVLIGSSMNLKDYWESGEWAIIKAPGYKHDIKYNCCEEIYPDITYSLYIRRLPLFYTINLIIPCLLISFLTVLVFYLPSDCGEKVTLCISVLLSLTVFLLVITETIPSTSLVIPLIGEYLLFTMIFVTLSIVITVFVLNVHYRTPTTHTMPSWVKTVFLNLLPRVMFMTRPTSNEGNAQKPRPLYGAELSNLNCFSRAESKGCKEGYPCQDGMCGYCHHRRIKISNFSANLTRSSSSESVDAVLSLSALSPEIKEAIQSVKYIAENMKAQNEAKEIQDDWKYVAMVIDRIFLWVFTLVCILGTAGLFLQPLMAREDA

T1 sequence (P04757 whole entry): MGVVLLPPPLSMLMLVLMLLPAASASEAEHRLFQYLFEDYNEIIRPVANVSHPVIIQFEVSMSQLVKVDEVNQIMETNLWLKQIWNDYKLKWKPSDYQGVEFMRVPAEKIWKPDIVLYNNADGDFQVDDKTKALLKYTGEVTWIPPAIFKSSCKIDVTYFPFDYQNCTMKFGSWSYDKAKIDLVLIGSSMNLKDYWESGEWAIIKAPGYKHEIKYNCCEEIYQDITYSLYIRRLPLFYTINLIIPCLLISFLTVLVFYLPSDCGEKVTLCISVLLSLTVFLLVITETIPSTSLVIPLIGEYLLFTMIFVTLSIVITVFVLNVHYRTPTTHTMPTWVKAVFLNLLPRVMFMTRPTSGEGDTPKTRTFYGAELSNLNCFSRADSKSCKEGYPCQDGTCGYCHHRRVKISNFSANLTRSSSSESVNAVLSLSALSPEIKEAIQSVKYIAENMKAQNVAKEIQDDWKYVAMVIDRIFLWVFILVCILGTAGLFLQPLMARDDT
T1 sequence (P12392 whole entry): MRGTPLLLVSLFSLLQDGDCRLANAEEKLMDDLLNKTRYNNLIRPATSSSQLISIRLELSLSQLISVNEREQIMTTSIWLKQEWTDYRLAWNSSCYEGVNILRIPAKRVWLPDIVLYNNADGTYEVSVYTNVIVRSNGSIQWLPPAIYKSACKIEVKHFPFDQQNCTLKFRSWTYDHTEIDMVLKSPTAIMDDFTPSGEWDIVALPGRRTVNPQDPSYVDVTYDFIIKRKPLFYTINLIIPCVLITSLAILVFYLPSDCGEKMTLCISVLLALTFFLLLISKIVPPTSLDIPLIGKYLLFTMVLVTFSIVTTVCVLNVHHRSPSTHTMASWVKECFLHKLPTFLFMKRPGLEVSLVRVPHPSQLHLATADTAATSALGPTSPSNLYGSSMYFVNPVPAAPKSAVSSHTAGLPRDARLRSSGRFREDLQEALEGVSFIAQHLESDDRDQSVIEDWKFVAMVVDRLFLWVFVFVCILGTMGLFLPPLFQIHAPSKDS
Sequence of Neuronal acetylcholine receptor; alpha3/beta2 (P04757 whole entry): as the sequence (P04757 whole entry) above
Sequence of Neuronal acetylcholine receptor; alpha3/beta2 (P12390 whole entry): as the sequence (P12390 whole entry) above

Compound `CC(C)C[C@@H]1NC(=O)[C@H](C(C)C)NC(=O)[C@H](C)NC(=O)[C@@H]2CSSC[C@H](NC(=O)CN)C(=O)N[C@@H](CSSC[C@@H](C(=O)O)NC(=O)[C@H](Cc3ccc(O)cc3)NC1=O)C(=O)N[C@@H](CO)C(=O)N[C@@H]([C@H](C)O)C(=O)N1CCC[C@H]1C(=O)N1CCC[C@H]1C(=O)N2` had an inhibitory constant (Ki) in experiment [1] of 851 nM. Moreover, the half-inhibitory concentration (IC50) in experiment [2] was 27.7 nM; in experiment [4], 265 nM; in experiment [5] it was 26 nM; in [6] it was greater than 10000 nM. Besides, the inhibition in experiment [3] came out at 94.4%. For the same compound, the result in experiment [7] was inactive. Also, in experiment [8], the Ratio IC50 was 10.

With `C[C@@H]1NC(=O)[C@H](Cc2ccccc2)NC(=O)[C@@H]2CSSC[C@H](NC(=O)CN)C(=O)N[C@@H](CSSC[C@@H](C(=O)O)NC(=O)[C@H](CC(=O)O)NC(=O)[C@@H]3CCCN3C(=O)[C@H](CC(N)=O)NC(=O)[C@H]([C@@H](C)O)NC1=O)C(=O)N[C@@H](CO)C(=O)N[C@@H](Cc1ccc(O)cc1)C(=O)N1CCC[C@H]1C(=O)N1CCC[C@H]1C(=O)N2`, the IC50 in experiment [2] stood at 770 nM.

As to `CC[C@H](C)[C@@H]1NC(=O)[C@H](Cc2cnc[nH]2)NC(=O)[C@@H]2CCCN2C(=O)[C@H](CC(N)=O)NC(=O)[C@H](CC(N)=O)NC(=O)[C@H](C(C)C)NC(=O)[C@H](CC(N)=O)NC(=O)[C@@H]2CSSC[C@H](NC(=O)CN)C(=O)N[C@@H](CSSC[C@@H](C(=O)O)NC1=O)C(=O)N[C@@H](CO)C(=O)N[C@@H](Cc1cnc[nH]1)C(=O)N1CCC[C@H]1C(=O)N[C@@H](C)C(=O)N2` (H-GCCSHPACNVNNPHIC-OH; disulfide 2-8, 3-16), in experiment [9], inhibition was half-maximal at 97 nM (IC50).

Compound `CC(C)C[C@@H]1NC(=O)[C@H](CCC(=O)O)NC(=O)[C@@H]2CCCN2C(=O)[C@H](Cc2cnc[nH]2)NC(=O)[C@H](CC(N)=O)NC(=O)[C@H](C(C)C)NC(=O)[C@H](CO)NC(=O)[C@@H]2CSSC[C@H](NC(=O)CN)C(=O)N[C@@H](CSSC[C@@H](C(=O)O)NC1=O)C(=O)N[C@@H](CO)C(=O)N[C@@H](Cc1cnc[nH]1)C(=O)N1CCC[C@H]1C(=O)N[C@@H](C)C(=O)N2` (H-GCCSHPACSVNHPELC-OH; disulfide 2-8, 3-16) had an IC50 in [2] of 480 nM.
